# Screening data from PubChem.
# Beta2AR agonist = beta2AR agonists driving receptor internalization, primary screen, cell-based, FAP fluorogen, flow cytometry; Am2.2-beta2AR cells; response, % (no concentration beside the values); 340,000 compounds, 0.43% hits; AID 504454, 2011;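 active = response above a set limit, near 3 SD of response in nonfluorescent compounds, cut at about 42% in these data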
# APJ ag = agonists of human apelin receptor APJ, primary screen, CHO-K1 cells, PathHunter beta-arrestin, luminescence; 330,000 compounds, 0.11% hits; 0% DMSO wells, 100% apelin; activation, % at 20 µM; P35414;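 active = activation more than six SD over the plate average, tested at 20 µM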
#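 Assay system: CHO-K1 APJ beta-arrestin complementation cell line / Compound: single test compound dose, 20 µM final, 1% DMSO / Times: overnight seeding, 90 min compound at 25 °C, 1 h detection / Technique: beta-gal luminescence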
# APJ antagonist = antagonists of human apelin receptor APJ, primary screen, CHO-K1 cells, beta-arrestin complementation, luminescence. inhibition, % at 20 µM. 330,000 compounds, 0.32% hits. AID 2521, 2010;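 active = inhibition above about 40% at 20 µM, limit read from the data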;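 note: cells challenged with 10 nM apelin-13 agonist together with compound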
# PfG6PD inh = PfG6PD enzyme inhibitors, primary screen, biochemical, fluorescence intensity, uHTS; PfGluPho enzyme, NADPH resazurin-diaphorase fluorescence; 350,000 compounds, 0.78% hits; glucose-6-phosphate dehydrogenase-6-phosphogluconolactonase (Plasmodium falciparum 3D7); inhibition, % at 20 µM;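 active = inhibition reaching at least a set limit at 20 µM in the primary screen, cut at about 59% in these data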
# CXCR6 block = CXCR6 receptor inhibitors, primary screen, cell-based, beta-arrestin, luminescence, CHO-K1 PathHunter, 1536-well; AID 602244, 2012; 360,000 compounds, 0.36% hits; inhibition, % at 20 µM; in the data active = inhibition above about 34%, passing the limit was not always enough;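 note: antagonist mode with CXCL16 agonist at 10 nM final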
# Target sequence (O00574 whole entry, looked up): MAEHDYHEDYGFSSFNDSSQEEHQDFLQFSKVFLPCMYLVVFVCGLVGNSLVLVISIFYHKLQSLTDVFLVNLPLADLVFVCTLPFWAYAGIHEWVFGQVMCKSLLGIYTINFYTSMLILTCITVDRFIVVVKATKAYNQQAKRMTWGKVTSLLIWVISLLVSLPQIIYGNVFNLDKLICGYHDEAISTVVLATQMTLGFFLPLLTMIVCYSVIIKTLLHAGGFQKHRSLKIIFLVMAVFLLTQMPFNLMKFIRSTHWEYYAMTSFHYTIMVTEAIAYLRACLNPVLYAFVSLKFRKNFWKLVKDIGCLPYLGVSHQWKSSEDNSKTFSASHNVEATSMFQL
# CCR6 antagonist = CCR6 receptor antagonists, primary screen, cell-based, CHO-K1, luminescence, beta-arrestin, uHTS. C-C chemokine receptor type 6 (Homo sapiens), P51684. CHO-K1 CCR6 PathHunter beta-arrestin, CCL20-stimulated. inhibition, % at 20 µM. 340,000 compounds, 0.49% hits. AID 493098, 2011;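 active = compounds whose inhibition of the agonist-driven luminescence signal at 20 µM reaches about 50%, limit read from the data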;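 note: cells stimulated with CCL20 at 14 nM final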
# CXCR6 confirm = CXCR6 receptor antagonists, confirmation, cell-based, single concentration, beta-arrestin, luminescence; shares compounds with CXCR6 block; CHO-K1 CXCR6 PathHunter beta-arrestin; inhibition, % at 20 µM; 700 compounds, 65% hits; AID 602409, 2012;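 active = mean inhibition over four retests above 40%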;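 note: receptor stimulated with 10 nM CXCL16 agonist; beta-galactosidase fragment complementation upon beta-arrestin recruitment to receptor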
# A number is an active result; - = inactive; . = no result shown. Only some compounds are listed: those with a hit (about 1.7% of all), similar ones and a draw of the others.
SMILES,Beta2AR agonist,APJ ag,APJ antagonist,PfG6PD inh,CXCR6 block,CCR6 antagonist,CXCR6 confirm
COc1cc(/C=C/C(O)=C/C(=O)/C=C/c2ccc(O)cc2)ccc1O,-,-,-,-,40,61,45
Cc1cc(Cl)n2c(nc3cc(F)c(F)cc32)c1C#N,113,.,.,-,44,-,53
Cc1ccc(NC(=S)NNC(=S)NNc2ccccc2)cc1C,.,.,.,-,40,.,-
COC(=O)CCC(=O)OC1(C)C(=O)C=C2C=C(C3CC3)N(CCN3CCOCC3)C=C2C1=O (stereo unspecified),-,-,-,-,-,-,.
CN(C1CCCCC1)S(=O)(=O)c1ccc(SCC(=O)C(C)(C)C)nc1,-,-,-,-,-,-,.
Cc1ccc(C(=O)NC(=S)Nc2ccc(NC(=O)c3cccs3)cc2)cc1[N+](=O)[O-],-,-,-,-,28,50,-
O=S(=O)(Nc1ccc(NS(=O)(=O)c2ccccc2)cc1)c1ccccc1,.,.,.,-,-,.,.
CCn1c(SCc2nc3ccccc3[nH]2)nnc1-c1cccnc1,-,-,-,-,-,-,.
CCOC(=O)N1CCN(S(=O)(=O)c2cccc3ccc(C)nc23)CC1,-,-,-,-,84,-,-
O=C(CSc1nccn1-c1ncc(C(F)(F)F)cc1Cl)c1ccc(Br)cc1,-,-,-,-,80,74,-
N#CC(C#N)=C1C=CC=CN1/C(=C\c1ccco1)C(=O)c1ccc(-c2ccccc2)cc1,-,.,.,-,44,83,51
O=C(N=Nc1c(O)[nH]c2ccc([N+](=O)[O-])cc12)c1ccccc1Cl,-,-,-,-,-,-,.
Nc1cc(=O)[nH]c(SCC(=O)Nc2ccc(Cl)c(Cl)c2)n1,-,-,-,-,43,-,-
CCOC(=O)[C@]12CCC=C1N(Cc1ccc(Cl)cc1Cl)C(=O)[C@H](CC(=O)NCc1ccccc1)C2,.,.,.,.,-,.,.
COCCCN1C(=O)CC(C(=O)OC)=C1C,-,-,-,-,-,-,.
O=C(c1ccc(-n2nc(C(F)(F)F)c3c2CCCC3)cc1)N1CCOCC1,-,-,-,-,47,-,-
Cc1cccc(C(=O)Nc2ccc(C(=O)/C=C/c3cccnc3)cc2)c1,80,.,.,-,36,-,44
FC(F)(F)c1cnc(NNC(=S)Nc2ccccc2)c(Cl)c1,.,.,.,-,73,.,74
O=C(COc1ccc(Cl)cc1)N/N=C/c1cccc2cccnc12,-,-,-,-,44,.,56
COc1ccc(O)c(/C=N/NC(=S)Nc2cccc(S(=O)(=O)N(C)C)c2)c1,-,.,.,-,-,-,.
CC(CCc1ccccc1)NC(=S)NC(=O)c1ccco1 (stereo unspecified),-,-,-,-,-,-,.
CC1(C(=O)NS(=O)(=O)c2ccc(Cl)s2)CCN1C(=O)C1(c2ccc(Cl)cc2)CCC1 (stereo unspecified),.,.,.,.,-,.,.
CN1CCN(c2cc(C(F)(F)F)nc3ccc(F)cc23)CC1,-,-,-,-,-,-,.
O=C(NC(=S)N(Cc1ccccc1)Cc1ccccc1)c1ccccc1F,-,-,-,-,36,-,-
CCCN=C1N(C)C[C@@H]2[C@@H]3C(=O)N(C)C(=O)[C@@H]3[C@](CC)(C(=O)OC)N12,-,.,.,-,-,-,.
SMILES,Beta2AR agonist,APJ ag,APJ antagonist,PfG6PD inh,CXCR6 block,CCR6 antagonist,CXCR6 confirm
Cc1nc2c(OCc3ccc(C(F)(F)F)cc3)cccn2c1N(C)CC1CC1,.,.,.,.,47,.,-
CC(C)(C)NC(=O)NC(=O)COC(=O)c1c(F)cccc1Cl,-,-,-,-,40,-,-
CCCS(=O)(=O)NC(=O)C1(C)CCN(C(=O)c2oc3ccccc3c2C)C1 (stereo unspecified),.,.,.,.,-,.,.
Cc1cc(C)n2c(=O)c3ccc(Cl)cc3nc2c1C#N,-,-,-,-,-,-,.
O=C(NC(=S)N(CCc1ccccc1)CCc1ccccc1)c1ccco1,-,-,-,-,39,.,50
O=C1C=C(O)CC(c2ccc(Cl)c(Cl)c2)C1 (stereo unspecified),-,-,-,-,-,-,.
O=C(Cc1ccc2ccccc2c1)NC(Cc1ccccc1)C(=O)O (stereo unspecified),-,.,.,-,-,-,.
CCc1nc2c(OCCC3CCCCC3)cccn2c1N(C)C(=O)c1ccc(C)cc1,.,.,.,.,42,.,48
Clc1ccccc1NN=Cc1ccccn1,.,.,.,-,-,.,.
Cc1cc(C)cc(NC(=O)c2cccnc2)c1,-,-,-,-,40,-,-
CCOC(=O)c1sc2nc(SCC#N)n(CC3CCCO3)c(=O)c2c1C (stereo unspecified),-,-,-,-,61,-,-
CC(C)CN(C(=O)c1ccc(S(=O)(=O)N2CCOCC2)cc1)C1CCS(=O)(=O)C1 (stereo unspecified),-,-,-,-,-,-,.
CNC[C@@H](CC1CCCCC1)NC[C@H](CC(C)C)NCCc1cccc(C(F)(F)F)c1,43,-,-,-,42,-,-
CCOC(=O)c1ccc(NC(=S)NC(=O)c2cncc(Br)c2)cc1,-,-,-,-,42,60,-
CCCCCCCCCCOC(=O)Cn1c(COc2ccc(Cl)cc2)[n+](C)c2ccccc21,-,-,-,-,41,-,-
O=C1c2cccc3c([N+](=O)[O-])ccc(c23)C(=O)N1c1ccccn1,-,-,-,-,52,.,52
Fc1ccccc1NC(=S)NNc1ncc(C(F)(F)F)cc1Cl,-,-,-,-,50,68,-
CCOc1cc(Br)c(Br)c(C=Nc2ccc(NC(C)=O)cc2)c1O,-,-,-,-,42,-,70
CCC(=O)N1c2ccc(S(=O)(=O)NCc3ccccc3)cc2CC1C (stereo unspecified),-,-,-,-,-,-,.
CCC/C=C/c1ccc(CN2C(C)C(=O)N(Cc3cn(CCOCOC)nn3)CCS2(=O)=O)cc1 (stereo unspecified),.,.,.,-,42,.,-
C[C@H]1CN([C@@H](C)CO)S(=O)(=O)c2ccc(-c3ccncc3)cc2O[C@H]1CN(C)C(=O)c1cccc(F)c1,.,.,.,-,-,.,.
O=C1Nc2ccccc2/C1=N/N=C/c1cccc(O)c1,-,-,-,-,-,-,.
O=C(/C=C/c1ccc(Cl)cc1)N(c1ccccn1)C1CCCCC1,-,-,-,-,59,-,-
O=c1cc(C(F)(F)F)nc(SC/C=C/c2ccccc2)[nH]1,-,-,-,-,-,-,.
CC(O)(c1cccnc1)c1nc(-c2ccc3ccccc3c2)cs1 (stereo unspecified),.,.,.,.,-,.,.
COc1ccc(OC)c(S(=O)(=O)N(C)CC(=O)N2CCOCC2)c1,-,-,-,-,-,-,.
